According to ChEMBL document CHEMBL5724801, “EUbOPEN Chemogenomics Library - Multiplex” (2024):
“And” between values parts separate entries of the source, which are not always exact repeats. Equal values may be shown once.

Tested on: U2OS
Test: Multiplex assay against U2OS
Assay type: toxicity, cell-based
Settings: human
How it was run: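 Hoechst33342, BioTracker Green Microtubule Cytoskeleton Dye, MitoTracker Red and Annexin V Alexa Fluor 680 were added to live cells at seeding, and imaging on a CQ1 microscope at 37°C and 5% CO2 followed compound addition. Gating by CellPathfinder machine learning separated cells into Hoechst high-intensity objects or normal cells, then normal cells into healthy, pyknosed or fragmented nuclei, then pyknosed cells into mitotic or apoptotic. Per cents of healthy-nucleus cells are reported for the tubulin, mitochondrial-mass and membrane-permeability phenotypes.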

[1] = 12 h, 1 µM, compound concentration 1 uM
[2] = 12 h, 10 µM, compound concentration 10 uM
[3] = 24 h, 1 µM, compound concentration 1 uM
[4] = 24 h, 10 µM, compound concentration 10 uM
[5] = 48 h, 1 µM, compound concentration 1 uM
[6] = 48 h, 10 µM, compound concentration 10 uM

## CC[C@H]1OC(=O)[C@H](C)[C@@H](O[C@H]2C[C@@](C)(OC)[C@@H](O)[C@H](C)O2)[C@H](C)[C@@H](O[C@@H]2O[C@H](C)C[C@H](N(C)C)[C@H]2O)[C@@]2(C)CC(C)=C(O2)[C@H](C)[C@@H](O)[C@]1(C)O
[1]
  Population Apoptotic (%): 50% and 84%
  Population Fragmented Nuclei (%): 19% and 23%
  Population Healthy Nuclei (%): 63% and 62%
  Population Hoechst High Intensity Objects (%): 3% and 1%
  Population Membrane Permeable-Phenotype (%): 33% and 21%
  Population Mitochondria Different-Phenotype (%): 23% and 14%
  Population Normal (%): 96% and 98%
  Population Pyknosed Nuclei (%): 17% and 14%
  Population Tubulin-Different-Phenotype (%): 25% and 14%
  Total Cell Count: 226 and 91
[2]
  Population Apoptotic (%): 65% and 73%
  Population Fragmented Nuclei (%): 34% and 21%
  Population Healthy Nuclei (%): 40% and 47%
  Population Hoechst High Intensity Objects (%): 7% and 4%
  Population Membrane Permeable-Phenotype (%): 82% and 72%
  Population Mitochondria Different-Phenotype (%): 63% and 81%
  Population Mitotic Cells (%): 34% and 26%
  Population Normal (%): 92% and 95%
  Population Pyknosed Nuclei (%): 25% and 31%
  Population Tubulin-Different-Phenotype (%): 89% and 96%
  Total Cell Count: 223 and 128
[3]
  Population Apoptotic (%): 65% and 72%
  Population Fragmented Nuclei (%): 20% and 19%
  Population Healthy Nuclei (%): 63% and 64%
  Population Hoechst High Intensity Objects (%): 4% and 5%
  Population Membrane Permeable-Phenotype (%): 20% and 14%
  Population Mitochondria Different-Phenotype (%): 15% and 14%
  Population Mitotic Cells (%): 35% and 27%
  Population Normal (%): 95% and 94%
  Population Pyknosed Nuclei (%): 16%
  Population Tubulin-Different-Phenotype (%): 17% and 10%
  Total Cell Count: 256 and 115
[4]
  Population Apoptotic (%): 67% and 82%
  Population Fragmented Nuclei (%): 33% and 24%
  Population Healthy Nuclei (%): 36% and 45%
  Population Hoechst High Intensity Objects (%): 5% and 4%
  Population Membrane Permeable-Phenotype (%): 56% and 75%
  Population Mitochondria Different-Phenotype (%): 65% and 86%
  Population Mitotic Cells (%): 32% and 17%
  Population Normal (%): 94% and 95%
  Population Pyknosed Nuclei (%): 29% and 30%
  Population Tubulin-Different-Phenotype (%): 76% and 88%
  Total Cell Count: 210 and 121
[5]
  Population Apoptotic (%): 67% and 78%
  Population Fragmented Nuclei (%): 19% and 32%
  Population Healthy Nuclei (%): 54% and 58%
  Population Hoechst High Intensity Objects (%): 9% and 2%
  Population Membrane Permeable-Phenotype (%): 13% and 12%
  Population Mitochondria Different-Phenotype (%): 8% and 12%
  Population Mitotic Cells (%): 32% and 21%
  Population Normal (%): 91% and 97%
  Population Pyknosed Nuclei (%): 26% and 9%
  Population Tubulin-Different-Phenotype (%): 11% and 7%
  Total Cell Count: 300 and 147
[6]
  Population Apoptotic (%): 85% and 83%
  Population Fragmented Nuclei (%): 37% and 20%
  Population Healthy Nuclei (%): 31% and 42%
  Population Hoechst High Intensity Objects (%): 7% and 9%
  Population Membrane Permeable-Phenotype (%): 58% and 62%
  Population Mitochondria Different-Phenotype (%): 55% and 81%
  Population Mitotic Cells (%): 14% and 16%
  Population Normal (%): 92% and 90%
  Population Pyknosed Nuclei (%): 31% and 36%
  Population Tubulin-Different-Phenotype (%): 63% and 88%
  Total Cell Count: 236 and 112

## CCCOc1ccc2[nH]cc(C3=CCNCC3)c2n1.Cl
[1]
  Population Apoptotic (%): 80% and 87%
  Population Fragmented Nuclei (%): 31% and 13%
  Population Healthy Nuclei (%): 58% and 78%
  Population Hoechst High Intensity Objects (%): 2% and 1%
  Population Membrane Permeable-Phenotype (%): 2% and 11%
  Population Mitochondria Different-Phenotype (%): 1% and 7%
  Population Mitotic Cells (%): 19% and 12%
  Population Normal (%): 97% and 98%
  Population Pyknosed Nuclei (%): 9% and 8%
  Population Tubulin-Different-Phenotype (%): 1% and 5%
  Total Cell Count: 218 and 98
[2]
  Population Apoptotic (%): 86% and 60%
  Population Fragmented Nuclei (%): 24% and 17%
  Population Healthy Nuclei (%): 66% and 74%
  Population Hoechst High Intensity Objects (%): 4% and 0%
  Population Membrane Permeable-Phenotype (%): 6% and 12%
  Population Mitochondria Different-Phenotype (%): 5%
  Population Normal (%): 96% and 100%
  Population Pyknosed Nuclei (%): 8% and 7%
  Population Tubulin-Different-Phenotype (%): 3% and 6%
  Total Cell Count: 275 and 134
[3]
  Population Apoptotic (%): 70% and 90%
  Population Fragmented Nuclei (%): 27% and 18%
  Population Healthy Nuclei (%): 61% and 73%
  Population Hoechst High Intensity Objects (%): 1% and 2%
  Population Membrane Permeable-Phenotype (%): 6% and 3%
  Population Mitochondria Different-Phenotype (%): 1% and 3%
  Population Normal (%): 98% and 97%
  Population Pyknosed Nuclei (%): 10% and 8%
  Population Tubulin-Different-Phenotype (%): 3% and 2%
  Total Cell Count: 252 and 138
[4]
  Population Apoptotic (%): 92% and 72%
  Population Fragmented Nuclei (%): 25% and 14%
  Population Healthy Nuclei (%): 66% and 78%
  Population Hoechst High Intensity Objects (%): 3% and 0%
  Population Membrane Permeable-Phenotype (%): 5% and 11%
  Population Mitochondria Different-Phenotype (%): 3% and 2%
  Population Normal (%): 96% and 99%
  Population Pyknosed Nuclei (%): 8% and 6%
  Population Tubulin-Different-Phenotype (%): 3% and 4%
  Total Cell Count: 323 and 162
[5]
  Population Apoptotic (%): 91% and 75%
  Population Fragmented Nuclei (%): 19%
  Population Healthy Nuclei (%): 69% and 74%
  Population Hoechst High Intensity Objects (%): 2%
  Population Membrane Permeable-Phenotype (%): 5% and 9%
  Population Mitochondria Different-Phenotype (%): 3%
  Population Normal (%): 97%
  Population Pyknosed Nuclei (%): 10% and 6%
  Population Tubulin-Different-Phenotype (%): 1% and 3%
  Total Cell Count: 350 and 183
[6]
  Population Apoptotic (%): 100% and 94%
  Population Fragmented Nuclei (%): 18% and 13%
  Population Healthy Nuclei (%): 75% and 78%
  Population Hoechst High Intensity Objects (%): 4% and 0%
  Population Membrane Permeable-Phenotype (%): 5% and 6%
  Population Mitochondria Different-Phenotype (%): 2% and 3%
  Population Mitotic Cells (%): 0% and 5%
  Population Normal (%): 95% and 99%
  Population Pyknosed Nuclei (%): 6% and 7%
  Population Tubulin-Different-Phenotype (%): 3%
  Total Cell Count: 423 and 243
